Common to all, as to assay type: functional, cell-based
The test system of one experiment is MCF7. Kind of experiment: Antitumor activity against human MCF7 cells by SRB colorimetric assay. The method, boiled down: (§1)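 NCI sulforhodamine B colorimetric growth assay in 96-well plates. Each compound tested at four concentrations in 10-fold dilutions. Doxorubicin as positive control. IC50 taken from concentration–response curves as the concentration giving 50% reduction in cell growth versus untreated control cells.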
On the technique in general: In SRB staining, fixed cells bind dye roughly in proportion to their protein.

Another experiment concerns K562. Kind of experiment: Antitumor activity against human K562 cells by SRB colorimetric assay. The method, boiled down: as §1
Experiment [1] in a line: Antitumor activity against human PCO3 cells by SRB colorimetric assay. The gist of the method: as §1
Another experiment concerns NCI-H460. As to the kind of experiment: Antitumor activity against human NCI-H460 cells by SRB colorimetric assay. The gist of the method:
as §1

In another experiment the test system is 786-0. As to the kind of experiment: Antitumor activity against human 786-0 cells by SRB colorimetric assay. The gist of the method: as §1
The subject of another experiment is OVCAR. Kind of experiment: Antitumor activity against human OVCAR cells by SRB colorimetric assay. The gist of the method: as §1
Another experiment concerns UACC-62. As to the kind of experiment: Antitumor activity against human UACC62 cells by SRB colorimetric assay. The method, boiled down:
as §1

Another experiment concerns HT-29. As to the kind of experiment: Antitumor activity against human HT-29 cells by SRB colorimetric assay. The method, boiled down:
as §1

Where only a bound is given, the exact number is not on record here.

As usually defined, the IC50 is the point on the concentration scale where inhibition reaches its midpoint. High values mean a need for much substance, low ones inhibition by little substance. Take `COc1ccc(-c2nc(C(=O)N/N=C/c3ccc([N+](=O)[O-])cc3)cc3c2[nH]c2ccccc23)cc1`: the IC50 (with MCF7; in the experiment on K562; in experiment [1]; in the experiment on NCI-H460; in the experiment with 786-0; in the experiment with OVCAR) was more than 100 µM each time. The IC50 in the experiment with UACC-62 and in the experiment with HT-29 was more than 100 µM each time.
`O=C(N/N=C/c1ccccc1)c1cc2c([nH]c3ccccc32)c(-c2ccc([N+](=O)[O-])cc2)n1`: the IC50 in the experiment with MCF7 was determined as 25 µM; with K562, 14.4 µM; in experiment [1], 15.9 µM; in the experiment with NCI-H460, 13.8 µM; in the experiment on 786-0, 29.9 µM; in the experiment with OVCAR, 2.05 µM. For the same compound, the IC50 with UACC-62 was found to be 11.8 µM; with HT-29, 18.8 µM.
In the case of `COc1ccc(/C=N/NC(=O)c2cc3c([nH]c4ccccc43)c(-c3ccc([N+](=O)[O-])cc3)n2)cc1`, the IC50 in the experiment with MCF7 was 8.19 µM; in the experiment with K562 it was 7.54 µM; in experiment [1], 7.54 µM; in the experiment with NCI-H460, 4.58 µM; with 786-0, 14.1 µM; in the experiment on OVCAR, 21.4 µM. The IC50 came to 9.69 µM in the experiment with UACC-62 and 8.92 µM in the experiment with HT-29.
As for `CC(C)=NNC(=O)c1cc2c([nH]c3ccccc32)c(-c2ccccc2Cl)n1`, the IC50 with MCF7 is 26.7 µM; in the experiment on K562, 21.7 µM; in experiment [1], 25.6 µM; with NCI-H460, more than 100 µM; in the experiment with 786-0, more than 100 µM; with OVCAR, 64.2 µM. The results for the IC50 in the experiment with UACC-62 and with HT-29 were 19.1 µM and 38.9 µM, respectively.
On to `O=C(N/N=C/c1ccccc1Cl)c1cc2c([nH]c3ccccc32)c(-c2ccc(O)cc2)n1`, for which the IC50 in the experiment on MCF7 worked out at 7.01 µM; in the experiment with K562 it was 1.65 µM; in experiment [1], 2.03 µM; with NCI-H460, 2.18 µM; in the experiment on 786-0 it was 3.22 µM; with OVCAR it was 1.83 µM. Also, the values for the IC50 in the experiment on UACC-62 and with HT-29 were 1.56 µM and 1.71 µM, respectively.
In the case of `O=C(NN=C1CCCCC1)c1cc2c([nH]c3ccccc32)c(-c2ccccc2)n1`, the IC50 in the experiment on MCF7 is 32.5 µM; in the experiment on K562 it was 55.9 µM; in experiment [1] it was 27.5 µM; in the experiment with NCI-H460, 68.9 µM; in the experiment on 786-0, more than 100 µM; in the experiment on OVCAR it was 78 µM. Moreover, the IC50 in the experiment on UACC-62 came out at 31.2 µM; in the experiment with HT-29 it was 47.3 µM.
Take `COc1ccc(-c2nc(C(=O)N/N=C/c3ccccc3Cl)cc3c2[nH]c2ccccc23)cc1`: the IC50 in the experiment on MCF7 amounted to 10.4 µM; in the experiment on K562, 2.52 µM; in experiment [1], 4.52 µM; with NCI-H460, 1.43 µM; in the experiment on 786-0, 2.52 µM; in the experiment on OVCAR, 7.43 µM. Further, the results for the IC50 in the experiment with UACC-62 and with HT-29 were 5.57 µM and 1.26 µM, respectively.
As to `COc1ccc(-c2nc(C(=O)N/N=C/c3ccccc3)cc3c4ccccc4n(C)c23)cc1`, the IC50 in the experiment on MCF7 is more than 100 µM; in the experiment with K562, more than 100 µM; in experiment [1], more than 100 µM; in the experiment with NCI-H460 it was more than 100 µM; in the experiment on 786-0, 1.39 µM; with OVCAR it was more than 100 µM. For the same compound, the IC50 in the experiment on UACC-62 and in the experiment with HT-29 was more than 100 µM in each case.
On to `CN(C)c1ccc(/C=N/NC(=O)c2cc3c([nH]c4ccccc43)c(-c3ccc([N+](=O)[O-])cc3)n2)cc1`, for which the IC50 (in the experiment with MCF7; in the experiment on K562; in experiment [1]; in the experiment on NCI-H460; with 786-0; with OVCAR) was more than 100 µM each time. For the same compound, the IC50 in the experiment on UACC-62 and in the experiment with HT-29 was more than 100 µM throughout.
In the case of `O=C(NN=C1CCCCC1)c1cc2c([nH]c3ccccc32)c(-c2ccc(O)cc2)n1`, the IC50 worked out at 8.33 µM in the experiment on MCF7; 10.3 µM in the experiment with K562; 7.68 µM in experiment [1]; 13.2 µM with NCI-H460; 15 µM in the experiment on 786-0; 13.2 µM in the experiment with OVCAR. The figures for the IC50 with UACC-62 and in the experiment with HT-29 were 7.86 µM and 10.3 µM, respectively.
Regarding `O=C(N/N=C/c1ccccc1)c1cc2c([nH]c3ccccc32)c(-c2ccc(O)cc2)n1`, the concentration for half-maximal inhibition (IC50) worked out at 8.94 µM in the experiment on MCF7; 4.31 µM in the experiment on K562; 2.25 µM in experiment [1]; 19.8 µM in the experiment with NCI-H460; 4.32 µM in the experiment on 786-0; 1.26 µM in the experiment on OVCAR. The figures for the IC50 in the experiment with UACC-62 and in the experiment with HT-29 were 3.18 µM and 4.32 µM, respectively.
For the compound `CC(C)=NNC(=O)c1cc2c([nH]c3ccccc32)c(-c2ccccc2)n1`, the IC50 in the experiment on MCF7 was found to be 14.2 µM; with K562, 6.69 µM; in experiment [1] it was 15.4 µM; with NCI-H460, 19.8 µM; in the experiment with 786-0 it was 16.1 µM; in the experiment with OVCAR, 26.4 µM. Besides, the IC50 in the experiment on UACC-62 is 10.1 µM; in the experiment on HT-29, 19.8 µM.
`O=C(NN=C1CCCC1)c1cc2c([nH]c3ccccc32)c(-c2ccc([N+](=O)[O-])cc2)n1`: the IC50 (in the experiment with MCF7; in the experiment on K562; in experiment [1]; in the experiment with NCI-H460; in the experiment on 786-0; in the experiment with OVCAR) was more than 100 µM throughout. The IC50 in the experiment with UACC-62 and with HT-29 was more than 100 µM each time.
For `CC(C)=NNC(=O)c1cc2c([nH]c3ccccc32)c(-c2cccc([N+](=O)[O-])c2)n1`, the IC50 (with MCF7; with K562; in experiment [1]; in the experiment on NCI-H460; in the experiment on 786-0; in the experiment on OVCAR) was more than 100 µM throughout. Also, the IC50 with UACC-62 and in the experiment with HT-29 was more than 100 µM throughout.
Take `COc1ccc(-c2nc(C(=O)NN=C(C)C)cc3c2[nH]c2ccccc23)cc1O`: the IC50 in the experiment on MCF7 is more than 100 µM; with K562, more than 100 µM; in experiment [1], more than 100 µM; in the experiment on NCI-H460 it was more than 100 µM; in the experiment on 786-0, 70 µM; with OVCAR it was more than 100 µM. Moreover, the IC50 in the experiment with UACC-62 and with HT-29 was more than 100 µM each time.
Consider `O=C(N/N=C/c1ccccc1Cl)c1cc2c([nH]c3ccccc32)c(-c2ccccc2)n1`, for which the half-maximal inhibitory concentration (IC50) in the experiment with MCF7 came to 6.13 µM; in the experiment with K562, 1.45 µM; in experiment [1] it was 2.52 µM; with NCI-H460, 4.57 µM; in the experiment on 786-0 it was 2.16 µM; in the experiment on OVCAR, 2.84 µM. Also, the IC50 in the experiment on UACC-62 came out at 2.16 µM; with HT-29, 1.25 µM.
For `O=C(N/N=C/c1ccc([N+](=O)[O-])cc1)c1cc2c([nH]c3ccccc32)c(-c2cccc([N+](=O)[O-])c2)n1`, the IC50 with MCF7 is 12.8 µM; in the experiment on K562 it was 4.26 µM; in experiment [1], 24.8 µM; in the experiment with NCI-H460 it was 6.76 µM; with 786-0, more than 100 µM; in the experiment on OVCAR it was 46.7 µM. In addition, the IC50 was determined as 3.27 µM in the experiment with UACC-62 and 7.34 µM in the experiment on HT-29.
`O=C(N/N=C/c1ccc([N+](=O)[O-])cc1)c1cc2c([nH]c3ccccc32)c(-c2ccc([N+](=O)[O-])cc2)n1`: the IC50 (in the experiment with MCF7; in the experiment with K562; in experiment [1]; in the experiment with NCI-H460; in the experiment with 786-0; in the experiment on OVCAR) was more than 100 µM each time. Besides, the IC50 in the experiment on UACC-62 and in the experiment on HT-29 was more than 100 µM throughout.
`O=C(N/N=C/c1ccc([N+](=O)[O-])cc1)c1cc2c([nH]c3ccccc32)c(-c2ccccc2)n1`: the IC50 with MCF7 is 21.3 µM; with K562, 4.29 µM; in experiment [1], 8.6 µM; in the experiment with NCI-H460, 5.16 µM; in the experiment with 786-0, 29.7 µM; in the experiment on OVCAR it was 14.4 µM. The figures for the IC50 in the experiment with UACC-62 and in the experiment with HT-29 were 4.78 µM and 15.1 µM, respectively.
In the case of `O=C(N/N=C/c1ccccc1)c1cc2c([nH]c3ccccc32)c(-c2ccccc2)n1`, the IC50 in the experiment on MCF7 was 15.7 µM; with K562, 79.5 µM; in experiment [1] it was 11.6 µM; in the experiment on NCI-H460, 8.49 µM; in the experiment on 786-0, more than 100 µM; with OVCAR, 10.6 µM. Also, the IC50 is 25.9 µM in the experiment on UACC-62 and more than 100 µM in the experiment on HT-29.
As for `COc1ccc(-c2nc(C(=O)NN=C(C)C)cc3c2[nH]c2ccccc23)cc1`, the IC50 (with MCF7; in the experiment on K562; in experiment [1]; in the experiment with NCI-H460; in the experiment on 786-0; in the experiment with OVCAR) was more than 100 µM in each case. Also, the IC50 in the experiment with UACC-62 is 40.7 µM; in the experiment with HT-29, more than 100 µM.
Regarding `CN(C)c1ccc(-c2nc(C(=O)NN=C3CCCC3)cc3c2[nH]c2ccccc23)cc1`, the IC50 with MCF7 is 22.6 µM; in the experiment on K562 it was 13.4 µM; in experiment [1], 20.4 µM; in the experiment on NCI-H460, 80.9 µM; with 786-0, more than 100 µM; in the experiment with OVCAR it was more than 100 µM. The IC50 with UACC-62 came out at 18.8 µM; in the experiment with HT-29, 55.6 µM.
`CC(C)=NNC(=O)c1cc2c([nH]c3ccccc32)c(-c2ccc([N+](=O)[O-])cc2)n1`: the IC50 (in the experiment with MCF7; in the experiment with K562; in experiment [1]; with NCI-H460; in the experiment on 786-0; in the experiment on OVCAR) was more than 100 µM throughout. The IC50 in the experiment with UACC-62 and in the experiment with HT-29 was more than 100 µM each time.
With `O=C(N/N=C/c1ccccc1)c1cc2c([nH]c3ccccc32)c(-c2cccc([N+](=O)[O-])c2)n1`, the IC50 in the experiment with MCF7 was 2.61 µM; in the experiment with K562, 1.24 µM; in experiment [1], more than 100 µM; in the experiment with NCI-H460, 1.93 µM; with 786-0 it was 3.76 µM; in the experiment with OVCAR it was 6.14 µM. Further, the IC50 with UACC-62 came to 1.19 µM; with HT-29 it was 1.93 µM.
